EBI2 antag: EBI2 receptor antagonists, beta-arrestin recruitment, primary screen, cell-based, luminescence, 7a,25-OHC stimulation, uHTS; G-protein coupled receptor 183 (Homo sapiens), P32249; inhibition, % at 5 µM; 7a,25-OHC stimulated; 360,000 compounds, 0.81% hits; in the data active = inhibition above about 38%;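 note: enzyme fragment complementation signal reports receptor beta-arrestin coupling in cells; 0% = agonist plus DMSO wells and 100% = wells without agonist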
Granule exo inh: LAMP-1 surface exposure blockers, TALL-104 cells – cell-based, flow cytometry, MLPCN library, primary screen; TALL-104 LAMP-1 surface exposure; cells stimulated with thapsigargin and PMA; inhibition, % at 10 µM; 360,000 compounds, 0.66% hits; AID 651702, 2012;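 active = inhibition above about 55%, limit read from the data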
MC4R ag barr: MC4R agonists recruiting beta-arrestin, primary screen, cell-based, luminescence, agonist arm of biased-ligand search | 360,000 compounds, 0.98% hits | activation, % at 8.9 µM | U2OS MC4R beta-arrestin complementation; percent of melanotan II response, DMSO zero | Melanocortin receptor 4 (Homo sapiens), P32245;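 active = activation above a per-plate cutoff, the mean activation of sample wells on that plate plus 3 SD, cut at about 8% in these data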
Target sequence (P32245 whole entry, looked up): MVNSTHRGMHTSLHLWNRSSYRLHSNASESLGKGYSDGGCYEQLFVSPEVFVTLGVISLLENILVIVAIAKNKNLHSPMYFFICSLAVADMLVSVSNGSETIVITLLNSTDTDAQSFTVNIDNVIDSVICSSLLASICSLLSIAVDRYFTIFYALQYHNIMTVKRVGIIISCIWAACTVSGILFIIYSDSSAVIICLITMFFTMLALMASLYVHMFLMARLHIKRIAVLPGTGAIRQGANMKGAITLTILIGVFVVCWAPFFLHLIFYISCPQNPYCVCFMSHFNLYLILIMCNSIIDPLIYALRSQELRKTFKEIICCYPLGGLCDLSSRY
MC4R antagonist: MC4R antagonists of cAMP signaling, primary screen, cell-based, TR-FRET, antagonist arm of biased-ligand search | Melanocortin receptor 4 (Homo sapiens), P32245 | MC4R-expressing cells, MTII-stimulated cAMP, LANCE TR-FRET | inhibition, % at 6.5 µM | 360,000 compounds, 0.48% hits | AID 540295, 2011;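 active = inhibition above its plate's cutoff, the mean of tested wells on that plate plus 3 SD, cut at about 29% in these data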;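 note: 0% = Melanotan II alone and 100% = Melanotan II plus saturating MCL0020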
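Assay system: human MC4R-expressing U2OS cells; reagent: Melanotan II stimulation of cells; dosing: 6.5 µM single dose; timing: compound 30 min, challenge 1 h, detection 1 h; signal: TR-FRET cAMP assay; replicates: one well per compound, no replicates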
Myeloid diff 2: induction of myeloid progenitor differentiation, primary screen, cell-based, flow cytometry, MLPCN library. ER-HoxA9 myeloid progenitors, lysozyme-GFP differentiation. calls only at 10 µM. 360,000 compounds, 1% hits;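 active = normalized GFP-positive differentiation at or above the plate's own cutoff, the solvent-only control mean plus 3 SD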;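 note: cells exposed to compound for four days before flow analysis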
MC4R barr conf: MC4R beta-arrestin agonists, retest, confirmation, cell-based, luminescence, U2OS; activation, % at 8.9 µM; AID 602192, 2012; shares compounds with MC4R ag barr; U2OS MC4R beta-arrestin recruitment; scaled DMSO 0%, Melanotan II 100%; 2,400 compounds, 31% hits;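 active = mean activation across replicates above the hit cutoff set in the earlier primary screen, cut at about 8% in these data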
MOR-DOR barr ag: agonists of MOR-DOR heterodimerization, counter-screen for MC4R biased agonist project, cell-based, luminescence | activation, % at 9.2 µM | shares compounds with MC4R ag barr | AID 602194, 2012 | U2OS PathHunter beta-arrestin, beta-gal luminescence; percent of deltorphin B response, DMSO zero | 2,400 compounds, 5.8% hits;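 active = mean activation across replicates exceeds the hit threshold derived in the earlier primary screen, cut at about 18% in these data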;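 note: 100% = deltorphin B at 0.9 µM final and 0% = DMSO alone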
An asterisk follows results filed as active; i = inactive; ? = inconclusive; nt = not tested or not shown. Rows were chosen to be rich in hits. Some 3.7% of all compounds tested hit in one or more screens of this group.

SMILES	EBI2 antag	Granule exo inh	MC4R ag barr	MC4R antagonist	Myeloid diff 2	MC4R barr conf	MOR-DOR barr ag
CCOc1ccc2nc(NC(=O)CSc3nc4cccnc4n3C)sc2c1	28	2	16*	3	i	8.9*	7
CCC(C)Sc1nc2c(cnn2-c2ccccc2)c(=O)[nH]1 (centres undefined)	3	-2	11*	7	i	3	2
COc1ccc(/C=C2/N=C(SCC(=O)Nc3cc(C)on3)N(c3ccccc3)C2=O)cc1	1	-6	11*	-7	i	5	5
COC(=O)c1sccc1NC(=O)COc1ccc(F)cc1Cl	7	1	10*	13	i	2	3
COc1ccc(/C=N/Nc2cc(C)nc3ccc(OC)cc23)c(OC)c1	-12	52	32*	-12	nt	57*	43*
Cc1ccc(O)c(C(=O)/C=C/c2ccc3c(c2)OCCO3)c1	17	-3	22*	-2	i	21*	4
Cc1ccc(NC(=O)CCc2c(C)nc3ncnn3c2C)cc1	7	-4	-1	7	i	nt	nt
Cc1cc(C)c2c(N)c3ccccc3nc2n1	11	-2	0	1	i	nt	nt
COCCNC(=O)C1(C)CCCN(C(=O)c2cccc(OC(F)(F)F)c2)C1 (centres undefined)	-11	0	0	5	i	nt	nt
CCOc1ccc(-c2nnc3n2N=C(c2ccc(OC)cc2)CS3)cc1	30	-2	12*	-7	i	3	7
CCOc1ccc(C(=O)Nc2ccc(NC(=O)c3ccccc3)c(C)c2)cc1[N+](=O)[O-]	2	-5	12*	5	i	-3	5
Cc1cccc2c1c1ccc3c(c1n2C)C(=O)C=CC3=O	-3	2	2	20	i	nt	nt
Cc1ccccc1NC(=O)CN1CCC(C(=O)c2ccc3c(c2)OCCO3)CC1	7	17	-3	6	i	nt	nt
Cc1ccc(NC(=O)COC(=O)Cc2ccsc2)c(C)c1	-5	-2	-2	2	i	nt	nt
COC(=O)c1ccc(CSc2nnc(C)s2)cc1	-9	7	1	-5	i	nt	nt
O=C(Nc1ccc2ccccc2c1)c1ccc(Cl)cc1Cl	4	11	12*	16	i	2	5
O=C(NCCN1CCN(C(=O)c2ccc(F)cc2)CC1)c1ccc(F)cc1	-7	4	1	-2	i	nt	nt
Cc1cc(CSc2ccccc2)ccc1NC(=O)c1ccc(Cl)c([N+](=O)[O-])c1	13	0	22*	11	i	3	5
Cc1ccc(SCc2ccc(C(=O)Nc3cccc([N+](=O)[O-])c3C)cc2)cc1	27	1	23*	4	i	6	5
CC(C)CNc1ncnc2c1ncn2[C@H]1CN(Cc2ccc(C(=O)O)cc2)C[C@@H](CO)O1	-12	-5	0	-4	i	nt	nt
COc1ccc(NC(=O)CC(c2ccc(F)cc2)c2ccc(OC(C)C)cc2)cc1 (centres undefined)	13	-12	15*	9	i	7	3
CCCCCCCCCCCCCCCC[n+]1ccc(/C=N/O)cc1	-4	9	20*	7	?	64*	16
COc1ccc(-n2c(C)c(C)c3c(NCCN(C)C)ncnc32)cc1	-3	-7	2	0	i	nt	nt
CN(C)c1nc(N(C)C)nc(N(C#N)CN2C(=O)c3ccccc3S2(=O)=O)n1	8	1	-2	9	i	nt	nt
CCCN(CCC)C(=O)CC(c1ccccc1)c1ccc(C)cc1O (centres undefined)	18	-1	4	21	i	nt	nt
SMILES	EBI2 antag	Granule exo inh	MC4R ag barr	MC4R antagonist	Myeloid diff 2	MC4R barr conf	MOR-DOR barr ag
Cc1cccc(NC(=O)c2sc3nc(-c4ccc(F)cc4)cn3c2C)n1	6	1	12*	14	i	7	5
O=C(COC(=O)c1ccc(OC(F)F)cc1)Nc1cccc(S(=O)(=O)NC2=NCCC2)c1	0	-6	0	7	i	nt	nt
O=C(OCCOc1ccc(Cl)cc1)c1cc(S(=O)(=O)N2CCCCC2)ccc1N1CCOCC1	25	-12	-3	26	i	nt	nt
O=C(c1ccc(OC2CCN(Cc3cccc(OCCO)c3)CC2)cc1)N1CCCC1	-5	1	-4	7	i	nt	nt
CCOC(=O)c1c(CSC(=N)N)n(-c2ccc(Br)cc2)c2cc(Br)c(OC(C)=O)cc12	-40	-2	-2	0	i	nt	nt
Cn1c(C(=O)OCC(=O)NCc2cccs2)cc2sccc21	5	4	10*	-17	i	3	4
CC(C)c1ccc(NS(=O)(=O)c2ccc(-n3cccn3)cc2)cc1	-1	5	13*	3	i	17*	11
O=c1[nH]nc(Cc2ccc(-c3cccc(Cl)c3)o2)c2ccccc12	1	-2	14*	-18	i	7	6
CCOC(=O)N1CCN(C(=S)Nc2ccc(C)cc2)CC1	-8	7	0	13	i	nt	nt
COC(=O)c1ccc(COc2ccccc2/C=N/NC(=O)c2cccnc2)cc1	-1	2	-1	15	i	nt	nt
O=C(COc1ccc(Br)cc1)N(Cc1nnc(-c2ccccc2Cl)o1)C1CC1	5	1	-2	-1	i	nt	nt
Cc1ccc(NC(=O)C(=O)NCCc2c[nH]c3ccccc23)c(C)c1	8	-10	2	18	i	nt	nt
COc1ccc(-c2cnc3c(NC=O)cc(-c4ccccc4OC)cn23)cc1OC	6	31	5	-60	nt	nt	nt
Cc1ccc(C(C)C)c(OCCNC(=O)c2ccccc2O)c1	8	4	13*	4	nt	3	11
O=C(CCN1C(=O)/C(=C/c2ccccc2)SC1=S)NNC(=O)c1ccncc1	-5	-2	-2	1	i	nt	nt
CCc1nc2ccc(C(=O)NCCCn3ccnc3)cn2c1N(CC)CCOC	-3	-10	1	5	i	nt	nt

From PubChem BioAssay
